ChEMBL document CHEMBL4138228, “Substituted carbamothioic amine-1-carbothioic thioanhydrides as novel trichomonicidal fungicides: Design, synthesis, and biology” (Eur J Med Chem, 2018)
Converted amounts (≈) assume the structure as drawn. The source made the active and inactive calls. No cut-off for these calls is given here.

Key:
[1] = tested on: Nakaseomyces glabratus; test: Antifungal activity against Candida glabrata ATCC 2001 after 48 hrs by broth microdilution method; format: functional; settings: ATCC 2001, 48 h
Outline: (§1)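 Broth microdilution per NCCLS guidelines in MOPS-buffered RPMI 1640; starting inoculum 1-5 x 10^3 CFU/mL; plates incubated at 35 °C; MIC recorded after 48 h; fluconazole as reference; experiments repeated three times.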

[2] = tested on: Candida albicans; test: Antifungal activity against Candida albicans ATCC 66027 after 48 hrs by broth microdilution method; format: functional; settings: ATCC 66027, 48 h; outline: as §1
[3] = tested on: Candida albicans; test: Antifungal activity against Candida albicans ATCC 14053 after 48 hrs by broth microdilution method; format: functional; settings: ATCC 14053, 48 h; outline: as §1
[4] = tested on: Candida albicans; test: Antifungal activity against Candida albicans ATCC 10231 after 48 hrs by broth microdilution method; format: functional; settings: ATCC 10231, 48 h; outline: as §1
[5] = tested on: Candida albicans; test: Antifungal activity against Candida albicans patient isolate after 48 hrs by broth microdilution method; format: functional; outline: as §1
[6] = tested on: Trichophyton mentagrophytes; test: Antifungal activity against Trichophyton mentagrophytes after 48 hrs by broth microdilution method; format: functional; outline: as §1
[7] = tested on: Sporothrix schenckii; test: Antifungal activity against Sporothrix schenckii after 48 hrs by broth microdilution method; format: functional; outline: as §1
[8] = tested on: Cryptococcus neoformans; test: Antifungal activity against Cryptococcus neoformans after 48 hrs by broth microdilution method; format: functional; outline: as §1
[9] = Selectivity index, ratio of IC50 for human HeLa cells to MIC for metronidazole-susceptible Trichomonas vaginalis; format: toxicity; settings: read-out: Selectivity Index
[10] = Selectivity index, ratio of IC50 for human HeLa cells to MIC for metronidazole-resistant Trichomonas vaginalis CDC085 ATCC 50143; format: toxicity; settings: read-out: Selectivity Index
[11] = tested on: HeLa; test: Cytotoxicity against human HeLa cells after 24 hrs by MTT assay; format: cell-based
[12] = tested on: Trichomonas vaginalis; test: Antitrichomonas activity against metronidazole-resistant Trichomonas vaginalis CDC085 ATCC 50143 assessed as decrease in cell viability after 48 hrs by trypan blue exclusion method; format: functional; settings: CDC085 ATCC 50143, 48 h
[13] = tested on: Trichomonas vaginalis; test: Antitrichomonas activity against metronidazole-susceptible Trichomonas vaginalis assessed as decrease in cell viability after 48 hrs by trypan blue exclusion method; format: functional
[14] = tested on: Trichomonas vaginalis; test: Potency index, ratio of metronidazole MIC to test compound MIC for metronidazole-resistant Trichomonas vaginalis CDC085 ATCC 50143; format: functional
[15] = tested on: Trichomonas vaginalis; test: Selectivity ratio of MIC for metronidazole-resistant Trichomonas vaginalis CDC085 ATCC 50143 to MIC for metronidazole-susceptible Trichomonas vaginalis; format: functional
[16] = tested on: Candida albicans; test: Antifungal activity against Candida albicans MTCC 183 after 48 hrs by broth microdilution method; format: functional; settings: MTCC 183, 48 h; outline: as §1
[17] = tested on: Candida parapsilosis; test: Antifungal activity against Candida parapsilosis ATCC 22019 after 48 hrs by broth microdilution method; format: functional; settings: Lodderomyces parapsilosis, ATCC 22019, 48 h; outline: as §1
[18] = tested on: Trichomonas vaginalis; test: Potency index, ratio of metronidazole MIC to test compound MIC for metronidazole-susceptible Trichomonas vaginalis; format: functional
[19] = tested on: Plasmodium falciparum; test: Antimalarial activity against chloroquine-sensitive Plasmodium falciparum 3D7 infecetd in RBC after 72 hrs by SYBR Green dye-based fluorescence assay; format: functional, organism-based; settings: 3D7, Erythrocyte
[20] = tested on: Plasmodium falciparum; test: Antimalarial activity against chloroquine-resistant Plasmodium falciparum K1 infecetd in RBC after 72 hrs by SYBR Green dye-based fluorescence assay; format: functional, organism-based; settings: K1, Erythrocyte
[21] = tested on: Trichomonas vaginalis; test: Antitrichomonas activity against metronidazole-susceptible Trichomonas vaginalis infected in mouse assessed as growth of abscess at 50 to 100 mg/kg, po administered for […] post last dose (reference value: 96.55 mm'2); format: functional
[22] = tested on: Trichomonas vaginalis; test: Antitrichomonas activity against metronidazole-susceptible Trichomonas vaginalis infected in mouse assessed as growth of abscess at 50 mg/kg, po administered for 7 days measured on day 7 post last dose (reference value: 96.5 mm'2); format: functional
[23] = tested on: Trichomonas vaginalis; test: Antitrichomonas activity against metronidazole-susceptible Trichomonas vaginalis infected in mouse assessed as growth of abscess at 100 mg/kg, po administered for 7 days measured on day 7 post last dose (reference value: 96.5 mm'2); format: functional
[24] = Cmax in Sprague-Dawley rat at 50 mg/kg, po measured up to 24 hrs by LC-MS/MS analysis; format: ADME, organism-based; design: dose 50 mg/kg, route oral; settings: in vivo
Outline: (§2)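 Male rats fasted 12-16 h before dosing (n = 4 per time point). Each received a single 50 mg/kg oral dose as a 12.5 mg/mL suspension in 1% w/v gum acacia in water, given by feeding needle. Serum was sampled up to 24 h, cleaned up by protein precipitation and assayed by LC-MS/MS (MRM, phenacetin internal standard, linear 1-200 ng/mL). Parameters were derived by non-compartmental analysis.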

[25] = Tmax in Sprague-Dawley rat at 50 mg/kg, po measured up to 24 hrs by LC-MS/MS analysis; format: ADME, organism-based; settings: in vivo; outline: as §2
[26] = tested on: Rattus norvegicus; test: AUClast in Sprague-Dawley rat at 50 mg/kg, po measured up to 24 hrs by LC-MS/MS analysis; format: ADME, organism-based; design: time < 24 hr, dose 50 mg/kg, route oral; settings: in vivo; outline: as §2
[27] = Elimination half life in Sprague-Dawley rat at 50 mg/kg, po measured up to 24 hrs by LC-MS/MS analysis; format: ADME, organism-based; settings: in vivo, read-out: beta t1/2 (converted); outline: as §2
[28] = tested on: Rattus norvegicus; test: Clearance in Sprague-Dawley rat at 50 mg/kg, po measured up to 24 hrs by LC-MS/MS analysis; format: ADME, organism-based; settings: in vivo; outline: as §2
[29] = tested on: Rattus norvegicus; test: Volume of distribution at steady state in Sprague-Dawley rat at 50 mg/kg, po measured up to 24 hrs by LC-MS/MS analysis; format: ADME, organism-based; settings: in vivo; outline: as §2
[30] = tested on: Trichomonas vaginalis; test: Inhibition of free sulfhydryl group in Trichomonas vaginalis at MIC after 24 hrs by mBBr dye-based fluorescence microscopic method
Outline: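 Cells were pelleted (700 xg, 10 min, 4°C) and washed in PBS. They were then labelled in the dark with a fluorometric thiol detector prediluted 100x. Imaging used epifluorescence microscopy through a UV-1A filter, with the same exposure for all samples, and was assessed qualitatively.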

Work on CN(C)C(=S)SC(=S)N1CCN(c2ncccn2)CC1 yielded an MIC [1] of 153 µM (≈ 50.1 µg/mL), an MIC [2] of 38.2 µM (≈ 12.5 µg/mL) and an MIC [3] of 153 µM (≈ 50.1 µg/mL). For the same molecule, the MIC [4] was 153 µM (≈ 50.1 µg/mL), the MIC [5] was 153 µM (≈ 50.1 µg/mL) and the MIC [6] was 153 µM (≈ 50.1 µg/mL). It also gave an MIC [7] of 153 µM (≈ 50.1 µg/mL), an MIC [8] of 153 µM (≈ 50.1 µg/mL) and a selectivity ratio [9] of 1050. The selectivity ratio [10] was 131, the IC50 [11] was over 5000 µM and the MIC [12] was 38.2 µM (≈ 12.5 µg/mL). The MIC [13] was 4.77 µM (≈ 1.56 µg/mL), the Ratio [14] was 9.5 and the selectivity ratio [15] was 8. The MIC [16] was 76.5 µM (≈ 25 µg/mL), the MIC [17] was 153 µM (≈ 50.1 µg/mL) and the Ratio [18] was 3.8. For the same molecule, the IC50 [19] was 0.76 µM, the IC50 [20] was 1.85 µM and the Activity [21] was 1 - 2.5 mm2. It also gave an Activity [22] of 1.57 mm2, an Activity [23] of 0.79 mm2 and a Cmax [24] of 0.0471 µg/mL. For the same molecule, the Tmax [25] was 2 h, the AUClast [26] was 0.1405 µg·h/mL and the half-life [27] was 2.6 h. The CL [28] was 4.9 L/h/kg, the Vdss [29] was 12.6 L/kg and the inhibition [30] was “Active”.
